This is an account of results in ChEMBL document CHEMBL1125826, “Synthesis and biological activity of 5-amino- and 5-hydroxyquinolones, and the overwhelming influence of the remote N1-substituent in determining the structure-activity relationship” (1991).

What all share (type): functional
The test system of assay [1] is Staphylococcus aureus. Briefly: Antibacterial activity was determined against gram positive organism, Staphylococcus aureus H228. Conditions: Staphylococcus aureus; read-out: MIC. An outline of the steps:
(§1)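 MIC (µg/mL) by standard microtitration against a panel of 10 Gram-positive and Gram-negative organisms; values averaged from multiple experiments.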

The test system of assay [2] is Bacteria. In words: MIC ratio measured as the mean MICs of gram-negative bacteria. An outline of the steps:
(§2)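 Geometric mean of the microtitration MICs (µg/mL) over the Gram-negative organisms, and separately over the Gram-positive organisms, of the 10-strain panel; individual MICs averaged from multiple experiments.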

The test system of a further assay is Enterococcus faecalis. In words: Antibacterial activity was determined against gram positive organism, Streptococcus faecalis MGH-2. The following applies: Enterococcus faecalis; read-out: MIC. An outline of the steps: as §1
In assay [3] the test system is Bacteria. Briefly: Antibacterial activity was determined against gram negative organism, Providencia rettgeri. M1771. Conditions: Bacteria; read-out: MIC. An outline of the steps:
as §1

A further assay deals with Streptococcus pneumoniae. Briefly: Antibacterial activity was determined against gram positive organism, Streptococcus pneumoniae SV-1. The following applies: Streptococcus pneumoniae; read-out: MIC. An outline of the steps:
as §1

The target in assay [4] is DNA gyrase (Escherichia coli) (UniProt P0AES6+P0AES4). In words: Minimum inhibitory concentration against Escherichia coli DNA-gyrase in supercoiling assay.
Another assay deals with Enterobacter cloacae. In words: Antibacterial activity was determined against gram negative organism, Enterobacter cloacae MA2646. The following applies: Enterobacter cloacae; read-out: MIC.
In assay [5] the test system is Bacteria. In words: MIC ratio measured as the mean MICs of gram-positive bacteria. An outline of the steps:
as §2

A further assay relates to Pseudomonas aeruginosa. In words: Antibacterial activity was determined against gram negative organism, Pseudomonas aeruginosa UI-18. The following applies: Pseudomonas aeruginosa; read-out: MIC. An outline of the steps:
as §1

The subject of another assay is Klebsiella pneumoniae. Briefly: Antibacterial activity was determined against gram negative organism, Klebsiella pneumoniae MGH-2. The following applies: Klebsiella pneumoniae; read-out: MIC. The gist of the method: as §1
In the next assay the test system is Streptococcus pyogenes. In words: Antibacterial activity was determined against gram positive organism, Streptococcus pyogenes C203. The following applies: Streptococcus pyogenes; read-out: MIC. An outline of the steps:
as §1

The next assay has as its system Escherichia coli. Briefly: Antibacterial activity was determined against gram negative organism, Escherichia coli vogel. Conditions: Escherichia coli; read-out: MIC. An outline of the steps: as §1
In assay [6] the test system is Staphylococcus aureus. In words: Antibacterial activity was determined against gram positive organism, Staphylococcus aureus UC76. An outline of the steps:
as §1

The mark [7] stands for this setting: Staphylococcus aureus, read-out: MIC.

The structures appear in SMILES notation. Converted amounts (≈) assume the structure as drawn.

On to `CCNCC1CCN(c2c(F)c(N)c3c(=O)c(C(=O)O)cn(CC)c3c2F)C1` (centres undefined), for which the MIC in the assay with Staphylococcus aureus [1] amounted to 0.2 µg/mL (≈ 0.507 µM); in the assay with Enterococcus faecalis, 0.2 µg/mL (≈ 0.507 µM); in the assay on Bacteria [3], 1.6 µg/mL (≈ 4.06 µM); with Streptococcus pneumoniae, 0.2 µg/mL (≈ 0.507 µM); in assay [4] it was 3.8 µg/mL (≈ 9.63 µM); in the assay on Enterobacter cloacae, 0.4 µg/mL (≈ 1.01 µM). Further, the MIC worked out at 6.3 µg/mL (≈ 16 µM) in the assay with Pseudomonas aeruginosa; 1.6 µg/mL (≈ 4.06 µM) in the assay with Klebsiella pneumoniae; 0.2 µg/mL (≈ 0.507 µM) with Streptococcus pyogenes; 0.2 µg/mL (≈ 0.507 µM) with Escherichia coli; 0.1 µg/mL (≈ 0.254 µM) in the assay on Staphylococcus aureus [6] (setting [7]). Further, the Geometric mean MIC over Gram-negative bacteria (µg/mL) in the assay on Bacteria [2] was determined as 1.05. Moreover, in the assay on Bacteria [5], the “Geometric mean MIC over Gram-positive bacteria (µg/mL)” value is recorded as 0.17.

Consider `CCn1cc(C(=O)O)c(=O)c2c(O)c(F)c(N3CC(C)NC(C)C3)c(F)c21` (centres undefined), for which the MIC was 6.3 µg/mL (≈ 16.5 µM) in the assay with Staphylococcus aureus [1]; 25 µg/mL (≈ 65.6 µM) in the assay on Enterococcus faecalis; 6.3 µg/mL (≈ 16.5 µM) in the assay with Bacteria [3]; 50 µg/mL (≈ 131 µM) in the assay with Streptococcus pneumoniae; 5 µg/mL (≈ 13.1 µM) in [4]; 0.8 µg/mL (≈ 2.1 µM) in the assay with Enterobacter cloacae. In addition, the MIC with Pseudomonas aeruginosa was determined as 12.5 µg/mL (≈ 32.8 µM); with Klebsiella pneumoniae, 1.6 µg/mL (≈ 4.2 µM); in the assay with Streptococcus pyogenes, 50 µg/mL (≈ 131 µM); with Escherichia coli it was 0.8 µg/mL (≈ 2.1 µM); in the assay on Staphylococcus aureus [6] (setting [7]), 3.1 µg/mL (≈ 8.13 µM). Further, in the assay on Bacteria [2], the Geometric mean MIC over Gram-negative bacteria (µg/mL) was found to be 2.41. Also, the “Geometric mean MIC over Gram-positive bacteria (µg/mL)” value in the assay with Bacteria [5] is 16.49.

Take `CCNCC1CCN(c2cc3c(cc2F)c(=O)c(C(=O)O)cn3CC)C1` (centres undefined): the MIC with Staphylococcus aureus [1] came out at 0.2 µg/mL (≈ 0.553 µM); in the assay with Enterococcus faecalis, 0.2 µg/mL (≈ 0.553 µM); in the assay with Bacteria [3], 1.6 µg/mL (≈ 4.43 µM); in the assay with Streptococcus pneumoniae, 0.2 µg/mL (≈ 0.553 µM); in assay [4] it was 2.5 µg/mL (≈ 6.92 µM); with Enterobacter cloacae, 0.4 µg/mL (≈ 1.11 µM). Besides, the MIC with Pseudomonas aeruginosa was found to be 3.1 µg/mL (≈ 8.58 µM); in the assay on Klebsiella pneumoniae, 0.4 µg/mL (≈ 1.11 µM); with Streptococcus pyogenes, 0.1 µg/mL (≈ 0.277 µM); with Escherichia coli it was 0.1 µg/mL (≈ 0.277 µM); against Staphylococcus aureus [6], 0.1 µg/mL (≈ 0.277 µM). Besides, the Geometric mean MIC over Gram-negative bacteria (µg/mL) with Bacteria [2] is 0.6. For the same compound, the “Geometric mean MIC over Gram-positive bacteria (µg/mL)” value in the assay with Bacteria [5] amounted to 0.15.

With `CCn1cc(C(=O)O)c(=O)c2c(N)c(F)c(N3CCC(N)C3)c(F)c21` (centres undefined), the MIC worked out at 0.4 µg/mL (≈ 1.14 µM) in the assay on Staphylococcus aureus [1]; 0.8 µg/mL (≈ 2.27 µM) with Enterococcus faecalis; 0.4 µg/mL (≈ 1.14 µM) in the assay with Bacteria [3]; 0.8 µg/mL (≈ 2.27 µM) with Streptococcus pneumoniae; 2.5 µg/mL (≈ 7.1 µM) in [4]; 0.2 µg/mL (≈ 0.568 µM) in the assay with Enterobacter cloacae. Further, the MIC with Pseudomonas aeruginosa worked out at 1.6 µg/mL (≈ 4.54 µM); in the assay on Klebsiella pneumoniae it was 0.2 µg/mL (≈ 0.568 µM); with Streptococcus pyogenes, 0.8 µg/mL (≈ 2.27 µM); with Escherichia coli, 0.1 µg/mL (≈ 0.284 µM); in the assay with Staphylococcus aureus [6] (setting [7]), 0.2 µg/mL (≈ 0.568 µM). Further, in the assay on Bacteria [2], the Geometric mean MIC over Gram-negative bacteria (µg/mL) was found to be 0.3. The “Geometric mean MIC over Gram-positive bacteria (µg/mL)” value with Bacteria [5] turned out to be 0.53.

With `CCn1cc(C(=O)O)c(=O)c2cc(F)c(N3CCNCC3)c(Cl)c21`, the MIC in the assay on Staphylococcus aureus [1] was 0.4 µg/mL (≈ 1.13 µM); with Enterococcus faecalis, 3.1 µg/mL (≈ 8.76 µM); with Bacteria [3], 0.4 µg/mL (≈ 1.13 µM); with Streptococcus pneumoniae, 3.1 µg/mL (≈ 8.76 µM); in [4] it was 2.5 µg/mL (≈ 7.07 µM); with Enterobacter cloacae, 0.1 µg/mL (≈ 0.283 µM). Further, the MIC in the assay on Pseudomonas aeruginosa worked out at 3.1 µg/mL (≈ 8.76 µM); in the assay on Klebsiella pneumoniae, 0.2 µg/mL (≈ 0.565 µM); in the assay with Streptococcus pyogenes it was 3.1 µg/mL (≈ 8.76 µM); in the assay with Escherichia coli it was 0.1 µg/mL (≈ 0.283 µM); with Staphylococcus aureus [6], 0.2 µg/mL (≈ 0.565 µM). Further, the Geometric mean MIC over Gram-negative bacteria (µg/mL) in the assay with Bacteria [2] amounted to 0.3. In addition, the “Geometric mean MIC over Gram-positive bacteria (µg/mL)” value in the assay on Bacteria [5] worked out at 1.19.

As for `CCn1cc(C(=O)O)c(=O)c2cc(F)c(N3CCC(N)C3)c(Cl)c21` (centres undefined), the MIC stood at 0.4 µg/mL (≈ 1.13 µM) with Staphylococcus aureus [1]; 0.4 µg/mL (≈ 1.13 µM) in the assay on Enterococcus faecalis; 0.2 µg/mL (≈ 0.565 µM) with Bacteria [3]; 0.4 µg/mL (≈ 1.13 µM) in the assay on Streptococcus pneumoniae; 2.5 µg/mL (≈ 7.07 µM) in assay [4]; 0.05 µg/mL (≈ 0.141 µM) with Enterobacter cloacae. Besides, the MIC with Pseudomonas aeruginosa was determined as 0.8 µg/mL (≈ 2.26 µM); in the assay with Klebsiella pneumoniae it was 0.1 µg/mL (≈ 0.283 µM); in the assay with Streptococcus pyogenes, 0.4 µg/mL (≈ 1.13 µM); in the assay on Escherichia coli it was 0.05 µg/mL (≈ 0.141 µM); in the assay on Staphylococcus aureus [6], 0.1 µg/mL (≈ 0.283 µM). Also, the Geometric mean MIC over Gram-negative bacteria (µg/mL) with Bacteria [2] came to 0.13. Also, the “Geometric mean MIC over Gram-positive bacteria (µg/mL)” value in the assay on Bacteria [5] was 0.3.

In the case of `CCn1cc(C(=O)O)c(=O)c2c(O)c(F)c(N3CCNCC3)c(F)c21`, the MIC came out at 12.5 µg/mL (≈ 35.4 µM) with Staphylococcus aureus [1]; 25 µg/mL (≈ 70.8 µM) with Enterococcus faecalis; 1.6 µg/mL (≈ 4.53 µM) with Bacteria [3]; 25 µg/mL (≈ 70.8 µM) in the assay with Streptococcus pneumoniae; 5 µg/mL (≈ 14.2 µM) in assay [4]; 0.4 µg/mL (≈ 1.13 µM) in the assay on Enterobacter cloacae. Also, the MIC in the assay with Pseudomonas aeruginosa was found to be 1.6 µg/mL (≈ 4.53 µM); in the assay with Klebsiella pneumoniae, 0.8 µg/mL (≈ 2.26 µM); in the assay with Streptococcus pyogenes it was 25 µg/mL (≈ 70.8 µM); with Escherichia coli, 0.4 µg/mL (≈ 1.13 µM); in the assay on Staphylococcus aureus [6] (setting [7]), 1.6 µg/mL (≈ 4.53 µM). For the same compound, in the assay on Bacteria [2], the Geometric mean MIC over Gram-negative bacteria (µg/mL) turned out to be 0.8. The “Geometric mean MIC over Gram-positive bacteria (µg/mL)” value in the assay with Bacteria [5] is 12.56.

Turning to `O=C(O)c1cn(C2CC2)c2c(F)c(N3CCNCC3)c(F)c(O)c2c1=O`, the MIC turned out to be 1.6 µg/mL (≈ 4.38 µM) in the assay with Staphylococcus aureus [1]; 1.6 µg/mL (≈ 4.38 µM) in the assay on Enterococcus faecalis; 0.2 µg/mL (≈ 0.547 µM) with Bacteria [3]; 1.6 µg/mL (≈ 4.38 µM) in the assay with Streptococcus pneumoniae; 0.5 µg/mL (≈ 1.37 µM) in assay [4]; 0.1 µg/mL (≈ 0.274 µM) in the assay on Enterobacter cloacae. Further, the MIC in the assay on Pseudomonas aeruginosa stood at 0.8 µg/mL (≈ 2.19 µM); in the assay on Klebsiella pneumoniae, 0.2 µg/mL (≈ 0.547 µM); in the assay with Streptococcus pyogenes, 1.6 µg/mL (≈ 4.38 µM); with Escherichia coli it was 0.05 µg/mL (≈ 0.137 µM); in the assay with Staphylococcus aureus [6] (setting [7]), 0.2 µg/mL (≈ 0.547 µM). For the same compound, the Geometric mean MIC over Gram-negative bacteria (µg/mL) with Bacteria [2] was found to be 0.17. Besides, in the assay with Bacteria [5], the “Geometric mean MIC over Gram-positive bacteria (µg/mL)” value is listed as 1.06.
